Reference: ChEMBL document CHEMBL1122908, “10-Ketonaltrexone and 10-ketooxymorphone” (J Med Chem, 1985)

Key:
[1] = biological target: Mu-type opioid receptor (Cavia porcellus) (UniProt P97266); assay: Dose ratio due to Antagonist Effect at a concentration of 100 nM by normorphine, Opioid receptor mu 1 in the guinea pig ileum longitudinal muscle myenteric plexus.; assay type: functional, tissue-based
How it was run: (§1)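 Isolated guinea pig ileum myenteric plexus–longitudinal muscle and mouse vas deferens. Agonists were normorphine (μ) and ethylketazocine (κ) in both tissues, and (D-Ala2,D-Leu5)enkephalin (δ) in vas deferens. The shift in IC50 is given as dose ratio, mean ± SEM of three to five separate experiments.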

[2] = biological target: Kappa-type opioid receptor (Cavia porcellus) (UniProt P41144); assay: Dose ratio due to Antagonist Effect at a concentration of 100 nM by ethylketazocine, Opioid receptor kappa 1 in the guinea pig ileum longitudinal muscle myenteric plexus.; assay type: functional, tissue-based; how it was run: as §1
[3] = biological target: Delta-type opioid receptor (Mus musculus) (UniProt P32300); assay: Dose ratio due to Antagonist Effect at a concentration of 1000 nM by (D-Ala2, D-Leu5)enkephalin, Opioid receptor delta 1 in mouse vas deferens.; assay type: functional
How it was run: as §1, with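 “vas deferens. […] The shift” for “vas deferens. The shift”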

[4] = biological target: Mu-type opioid receptor (Mus musculus) (UniProt P42866); assay: Dose ratio due to Antagonist Effect at a concentration of 100 nM by normorphine, Opioid receptor mu 1 in mouse vas deferens.; assay type: functional; how it was run: as §1
[5] = biological target: Kappa-type opioid receptor (Mus musculus) (UniProt P33534); assay: Dose ratio due to Antagonist Effect at a concentration of 100 nM by ethylketazocine, Opioid receptor kappa 1 in mouse vas deferens.; assay type: functional; how it was run: as §1
Mu-type opioid receptor = Mu-type opioid receptor (Cavia porcellus, UniProt P97266); assay: Inhibitory binding constant in guinea pig brain homogenate was reported at mu site at a temperature 25 degree Centigrade labeled with [3H](D-Ala2-MePhe4,Gly-ol5)enkephalin(1 nM); assay type: tissue-based
[6] = biological target: Kappa-type opioid receptor (Cavia porcellus, UniProt P41144); assay: (§2) Inhibitory binding constant in guinea pig brain homogenate was reported at Opioid receptor kappa 1 at temperature 25 degree Celsius labeled with (-)-[3H]immazocine (0.1 nM).; assay type: tissue-based
[7] = biological target: Mu-type opioid receptor (Cavia porcellus) (UniProt P97266); assay: Inhibitory binding constant in guinea pig brain homogenate was reported at mu site at a temperature 25 degree Celsius labeled with [3H](D-Ala2-MePhe4,Gly-ol5)enkephalin(1nM); assay type: tissue-based
Cavia porcellus = organism: Cavia porcellus; assay: Agonist activity in the guinea pig ileum longitudinal muscle myenteric plexus.; assay type: functional
How it was run: (§3)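 Isolated guinea pig ileum myenteric plexus–longitudinal muscle or mouse vas deferens preparations, run at 25 °C, testing opioid agonist potency.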

Mus musculus = organism: Mus musculus; assay: Agonist activity in the mouse vas deferens.; assay type: functional; how it was run: as §3
[8] = biological target: Kappa-type opioid receptor (Cavia porcellus) (UniProt P41144); assay: as §2; assay type: tissue-based

Chain of Kappa-type opioid receptor (Cavia porcellus) (P41144 whole entry): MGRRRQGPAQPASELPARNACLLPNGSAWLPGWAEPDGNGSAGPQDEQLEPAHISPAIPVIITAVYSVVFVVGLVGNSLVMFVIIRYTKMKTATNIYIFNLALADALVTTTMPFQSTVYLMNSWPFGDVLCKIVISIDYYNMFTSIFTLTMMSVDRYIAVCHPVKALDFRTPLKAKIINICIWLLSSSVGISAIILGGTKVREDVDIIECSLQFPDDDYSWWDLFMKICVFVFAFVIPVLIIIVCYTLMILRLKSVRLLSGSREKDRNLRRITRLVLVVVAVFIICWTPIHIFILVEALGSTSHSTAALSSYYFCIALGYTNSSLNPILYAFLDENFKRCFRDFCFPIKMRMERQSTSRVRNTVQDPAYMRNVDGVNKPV
Chain of Mu-type opioid receptor (Cavia porcellus) (P97266 whole entry): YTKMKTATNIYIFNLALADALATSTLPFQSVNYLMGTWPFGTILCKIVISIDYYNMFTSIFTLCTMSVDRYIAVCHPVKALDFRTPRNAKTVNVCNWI
Chain of Delta-type opioid receptor (Mus musculus) (P32300 whole entry): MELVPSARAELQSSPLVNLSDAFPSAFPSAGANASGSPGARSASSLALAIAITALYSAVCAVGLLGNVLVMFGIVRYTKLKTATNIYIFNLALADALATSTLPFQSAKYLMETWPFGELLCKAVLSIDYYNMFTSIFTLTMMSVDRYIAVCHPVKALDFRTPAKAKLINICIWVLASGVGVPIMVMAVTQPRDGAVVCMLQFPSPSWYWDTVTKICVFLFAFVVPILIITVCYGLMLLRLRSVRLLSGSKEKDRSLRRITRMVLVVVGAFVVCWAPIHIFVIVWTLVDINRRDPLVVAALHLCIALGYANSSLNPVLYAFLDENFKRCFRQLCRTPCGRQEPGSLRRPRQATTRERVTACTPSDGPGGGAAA
Chain of Kappa-type opioid receptor (Mus musculus) (P33534 whole entry): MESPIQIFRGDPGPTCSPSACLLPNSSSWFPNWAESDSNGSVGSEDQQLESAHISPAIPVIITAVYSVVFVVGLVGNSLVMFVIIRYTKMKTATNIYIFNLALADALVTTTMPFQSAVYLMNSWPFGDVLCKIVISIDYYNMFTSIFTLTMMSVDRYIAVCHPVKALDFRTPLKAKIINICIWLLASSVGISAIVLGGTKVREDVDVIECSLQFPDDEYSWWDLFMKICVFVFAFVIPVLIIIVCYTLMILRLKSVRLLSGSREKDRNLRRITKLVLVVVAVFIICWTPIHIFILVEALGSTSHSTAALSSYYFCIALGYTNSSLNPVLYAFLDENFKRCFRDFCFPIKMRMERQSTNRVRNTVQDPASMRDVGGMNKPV
Chain of Kappa-type opioid receptor (P41144 whole entry): as the sequence (P41144 whole entry) above
Chain of Mu-type opioid receptor (P97266 whole entry): as the sequence (P97266 whole entry) above
Chain of Mu-type opioid receptor (Mus musculus) (P42866 whole entry): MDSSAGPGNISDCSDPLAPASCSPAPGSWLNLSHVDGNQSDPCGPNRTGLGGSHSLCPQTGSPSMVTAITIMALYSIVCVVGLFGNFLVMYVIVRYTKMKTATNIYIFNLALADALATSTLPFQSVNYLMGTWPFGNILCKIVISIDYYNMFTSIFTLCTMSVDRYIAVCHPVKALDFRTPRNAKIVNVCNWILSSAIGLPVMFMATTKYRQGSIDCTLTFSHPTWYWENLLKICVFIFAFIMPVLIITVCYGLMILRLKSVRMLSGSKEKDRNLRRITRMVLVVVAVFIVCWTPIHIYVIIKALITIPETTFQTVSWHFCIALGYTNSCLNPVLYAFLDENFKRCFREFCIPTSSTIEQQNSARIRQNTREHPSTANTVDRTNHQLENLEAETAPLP

Row | Compound | Dose ratio [1] | Dose ratio [2] | Dose ratio [3] | Dose ratio [4] | Dose ratio [5] | Ki (Mu-type opioid receptor) | Ki [6] | inhibition [7] | IC50 (Cavia porcellus) | IC50 (Mus musculus) | inhibition [8]
1 | O=C1c2ccc(O)c3c2C24CCN(CC5CC5)C1[C@]2(O)CCC(=O)[C@@H]4O3 (stereo partly drawn) [KETONALTREXONE] | 1.84 | 1.58 | 0.71 | 0.57 | 0.93 | 31.1 nM | 102 nM |  |  |  | 
2 | CN1CCC23c4c5ccc(O)c4O[C@H]2C(=O)CC[C@@]3(O)C1C5=O (stereo partly drawn) [KETOXYMORPHONE] |  |  |  |  |  |  |  | 19% | > 1000 nM | > 1000 nM | 17%
3 | CN1CC[C@]23c4c5ccc(O)c4O[C@H]2C(=O)CC[C@@]3(O)[C@H]1C5 [OXYMORPHONE] |  |  |  |  |  |  |  |  | 24 nM | 77 nM | 
